Calls of active or inactive are those of the source. No cut-off for these calls is given here.
Experiments:
Format in all cases: functional
[1] = biological target: T1, Transcriptional activator protein LuxR (Aliivibrio fischeri, UniProt P12746); test: Antagonist activity at Vibrio fischeri LuxR assessed as inhibition of 3-oxo-C6-HSL-induced quorum sensing activation mediated bioluminescence
T1 sequence (P12746 whole entry): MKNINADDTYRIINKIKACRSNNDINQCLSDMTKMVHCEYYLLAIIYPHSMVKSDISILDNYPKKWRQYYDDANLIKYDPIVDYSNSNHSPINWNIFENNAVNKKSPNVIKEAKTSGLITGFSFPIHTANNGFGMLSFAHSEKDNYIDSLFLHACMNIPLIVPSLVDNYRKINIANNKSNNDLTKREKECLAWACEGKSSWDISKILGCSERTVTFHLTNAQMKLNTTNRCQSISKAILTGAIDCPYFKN
How it was run: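 Bioluminescence induced with 200 nM 3-oxo-C6-HSL, with test compounds added. IC50 is the concentration that halves the induced light intensity. Values are means of three experiments with standard deviation.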

[2] = biological target: T2, Transcriptional activator protein LuxR (Aliivibrio fischeri) (UniProt P12746); test: Agonist activity at Vibrio fischeri LuxR assessed as activation of quorum sensing activation mediated bioluminescence
T2 sequence (whole entry): T1 sequence (P12746 whole entry)

[3] = test system: Aliivibrio fischeri; test: Antimicrobial activity against Vibrio fischeri incubated overnight at 37 degC by disc diffusion assay
How it was run: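 Disk diffusion susceptibility assay following CLSI guidelines, with a kanamycin control disk. Compounds were tested at 20 μM, 200 μM, 2 mM and 20 mM. Inhibition zones were measured after overnight incubation at 37 °C, and the MIC was taken from these tested levels.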

IC50 ([1]; read-out: IC50) [µM]	Activity [2]	IC50 [1]	SMILES	MIC [3] [µM]
5.8	inactive	–	CCCCCCCCCCn1cc[n+](C(c2ccc(Cl)cc2)c2ccc(Cl)cc2)c1	–
14.7	inactive	–	CCCCCCCCCCCCCCCCn1cc[n+](C2c3ccccc3-c3ccccc32)c1	–
6.2	inactive	–	CCCCCCCCCCCCn1cc[n+](C(c2ccc(Cl)cc2)c2ccc(Cl)cc2)c1	–
–	inactive	Not Active	CCCCCCCCCCCCCCn1cc[n+](C(c2ccc(Cl)cc2Cl)c2ccc(Cl)cc2Cl)c1.[Br-]	–
–	inactive	Not Active	CCCCn1cc[n+](C(c2ccccc2)c2ccccc2)c1.[Br-]	–
18	inactive	–	CCCCCCCCCCn1cc[n+](C(c2ccccc2)c2ccccc2)c1	–
68	inactive	–	CCCCCCCCn1cc[n+](C2CCCC2)c1	–
1.4	inactive	–	CCCCCCCCCCCCn1cc[n+](C2c3ccccc3-c3ccccc32)c1	200
33	inactive	–	CCCCCCCCCCn1cc[n+](C2CCCC2)c1	–
9.8	inactive	–	CCCCCCCCn1cc[n+](C(c2ccc(Cl)cc2)c2ccc(Cl)cc2)c1	–
8.9	inactive	–	CCCCCCCCn1cc[n+](C(c2ccc(Cl)cc2Cl)c2ccc(Cl)cc2Cl)c1	–
75	inactive	–	CCCCCCCCCCCCCCn1cc[n+](C(c2ccc(Cl)cc2)c2ccc(Cl)cc2)c1	–
7.3	inactive	–	CCCCCCCCCCCCCCCCn1cc[n+](C(c2ccccc2)c2ccccc2)c1	–
5.3	inactive	–	CCCCCCCCCCCCCCCCn1cc[n+](C2CCCC2)c1	–
3.4	inactive	–	CCCCCCCCCCCCCCn1cc[n+](C2CCCC2)c1	200
2.7	inactive	–	CCCCCCCCCCCCCCn1cc[n+](C2c3ccccc3-c3ccccc32)c1	–
35	inactive	–	CCCCCCCCn1cc[n+](C2c3ccccc3-c3ccccc32)c1	–
5.2	inactive	–	CCCCCCCCCCCCCCn1cc[n+](C(c2ccccc2)c2ccccc2)c1	–
52	inactive	–	CCCCCCn1cc[n+](C(c2ccc(Cl)cc2Cl)c2ccc(Cl)cc2Cl)c1	–
4.9	inactive	–	CCCCCCCCCCn1cc[n+](C(c2ccc(Cl)cc2Cl)c2ccc(Cl)cc2Cl)c1	–
76	inactive	–	CCCCCCCCn1cc[n+](C(c2ccccc2)c2ccccc2)c1	–
–	inactive	Not Active	CCCCCCCCCCCCCCCCCCn1cc[n+](C(c2ccc(Cl)cc2Cl)c2ccc(Cl)cc2Cl)c1.[Br-]	–
6.1	inactive	–	CCCCCCCCCCCCn1cc[n+](C(c2ccccc2)c2ccccc2)c1	200
6.5	inactive	–	CCCCCCCCCCCCn1cc[n+](C(c2ccc(Cl)cc2Cl)c2ccc(Cl)cc2Cl)c1	–
11	inactive	–	CCCCCCCCCCCCn1cc[n+](C2CCCC2)c1	–
4	inactive	–	CCCCCCCCCCn1cc[n+](C2c3ccccc3-c3ccccc32)c1	–
153	inactive	–	CCCCCCn1cc[n+](C(c2ccccc2)c2ccccc2)c1	–
63	inactive	–	CCCCCCn1cc[n+](C(c2ccc(Cl)cc2)c2ccc(Cl)cc2)c1	–
86	inactive	–	CCCCCCCCCCCCCCCCCCn1cc[n+](C2CCCC2)c1	–
–	inactive	Not Active	CCCCCCCCCCCCCCCCCCn1cc[n+](C(c2ccc(Cl)cc2)c2ccc(Cl)cc2)c1.[Br-]	–
